{"data": "Measurements of several laboratories", "target": "Dual specificity protein kinase TTK (TTK, Homo sapiens, UniProt P33981)", "Residues used in one study (P33981 1-857)": "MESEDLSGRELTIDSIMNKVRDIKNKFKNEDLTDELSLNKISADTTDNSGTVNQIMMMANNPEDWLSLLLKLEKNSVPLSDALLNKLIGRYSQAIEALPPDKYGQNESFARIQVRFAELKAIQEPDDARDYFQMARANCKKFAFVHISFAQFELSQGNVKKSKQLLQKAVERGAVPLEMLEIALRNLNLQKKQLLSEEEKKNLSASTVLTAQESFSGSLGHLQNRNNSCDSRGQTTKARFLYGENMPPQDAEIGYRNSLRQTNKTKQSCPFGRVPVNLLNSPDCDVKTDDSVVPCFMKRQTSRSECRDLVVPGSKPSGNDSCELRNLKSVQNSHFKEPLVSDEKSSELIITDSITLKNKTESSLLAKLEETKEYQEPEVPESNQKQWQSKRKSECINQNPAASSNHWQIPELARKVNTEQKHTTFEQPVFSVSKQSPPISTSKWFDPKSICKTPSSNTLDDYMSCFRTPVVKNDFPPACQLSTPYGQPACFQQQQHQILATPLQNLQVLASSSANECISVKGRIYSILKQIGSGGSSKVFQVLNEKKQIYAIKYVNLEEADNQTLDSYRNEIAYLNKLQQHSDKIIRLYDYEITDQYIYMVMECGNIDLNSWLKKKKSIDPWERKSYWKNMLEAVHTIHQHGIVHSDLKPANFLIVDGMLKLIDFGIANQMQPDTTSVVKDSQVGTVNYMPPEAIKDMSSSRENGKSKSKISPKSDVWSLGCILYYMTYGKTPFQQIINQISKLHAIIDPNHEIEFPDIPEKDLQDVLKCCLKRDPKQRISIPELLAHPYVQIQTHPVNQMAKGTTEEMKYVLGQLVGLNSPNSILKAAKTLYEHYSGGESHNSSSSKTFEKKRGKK", "note": "Protocols differ between the studies behind these lines."}
{"SMILES": "COc1cc(Nc2cnc(C#N)c(O[C@H](C)CN(C)C)n2)ncc1-c1cnn(C)c1", "test": "enzyme activity, inhibitor, radiometric", "conditions": "1 µM", "measurement": "remaining activity", "result": "81%"}
{"SMILES": "Cc1noc([C@H]2C[C@@H](c3ccc(C(F)(F)F)cc3)CN(C(=O)N3CCS(=O)(=O)C3)C2)n1", "test": "cell-free assay, competition with immobilised ligand", "conditions": "1 µM", "measurement": "remaining binding", "result": "100%"}
{"SMILES": "Oc1cccc(-c2nc(N3CCOCC3)c3oc4ncccc4c3n2)c1", "test": "enzyme activity, inhibitor", "conditions": "10 µM", "measurement": "remaining activity", "result": "66%"}
{"SMILES": "Cn1c2c(c3ccc(Cl)c(Cl)c31)C(C#N)C1(CCNCC1)NC2=O (racemic)", "test": "thermal stability, DSF", "conditions": "10 µM", "measurement": "ΔTm", "result": "0.7 °C"}
{"SMILES": "CC(C)(C)c1nc2c(s1)c1nc(N)ncc1c1ccc(NS(=O)(=O)c3c(F)cccc3F)c(F)c12", "test": "enzyme activity, inhibitor, radiometric", "conditions": "1 µM", "measurement": "remaining activity", "result": "90%"}
{"SMILES": "CN(C(=O)c1ccccc1)c1cc(N(C)c2ccc3c(c2)CCc2ccc(C(=O)NCCN4CCOCC4)cc2C3=O)ccc1F", "test": "cell-free assay, competition with immobilised ligand", "conditions": "1 µM", "measurement": "remaining binding", "result": "87%"}
{"SMILES": "O=C1NC(=O)c2cc(Nc3ccc(F)cc3)c(Nc3ccc(F)cc3)cc21", "test": "cell-free assay", "conditions": "0.5 µM", "measurement": "remaining signal", "result": "95.4%"}
{"SMILES": "Cn1c2c(c3ccc(Cl)c(Cl)c31)C(C#N)C1(CCCCC1)NC2=O (racemic)", "test": "thermal stability, DSF", "conditions": "10 µM", "measurement": "ΔTm", "result": "0.7 °C"}
{"SMILES": "Cc1ccc(C(=O)NCc2ccsc2)cc1C#Cc1cn(C(C)C)c2ncnc(N)c12", "test": "enzyme activity, inhibitor", "conditions": "1 µM", "measurement": "activity vs control", "result": "93%"}
{"SMILES": "N#CC1c2c([nH]c3c(Cl)c(Cl)ccc23)C(=O)NC12CCCCC2 (racemic)", "test": "thermal stability, DSF", "conditions": "10 µM", "measurement": "ΔTm", "result": "0.9 °C"}
{"SMILES": "CCN(CC)CCNC(=O)c1c(C)[nH]c(/C=C2\\C(=O)Nc3ccc(F)cc32)c1C", "test": "cell-free assay", "conditions": "0.5 µM", "measurement": "remaining signal", "result": "68%"}
{"SMILES": "FC(F)(F)c1ccc2c(c1)nc(-c1cccnc1)n2C1CC1", "test": "cell-free assay, competition with immobilised ligand", "conditions": "1 µM", "measurement": "remaining binding", "result": "100%"}
{"SMILES": "Cn1c(=O)n(-c2ccc(C(C)(C)C#N)cc2)c2c3cc(-c4cnc5ccccc5c4)ccc3ncc21", "test": "enzyme activity, inhibitor", "conditions": "10 µM", "measurement": "remaining activity", "result": "91%"}
{"SMILES": "Oc1cccc(-c2nc(N3CCOCC3)c3oc4ncccc4c3n2)c1", "test": "cell-free assay", "conditions": "0.5 µM", "measurement": "remaining signal", "result": "93.3%"}
{"SMILES": "CCOCCn1cc(C(=O)Nc2ccc(-n3nc(-c4cccnc4)cc3C(F)(F)F)cn2)ccc1=O", "test": "cell-free assay, competition with immobilised ligand", "conditions": "1 µM", "measurement": "remaining binding", "result": "100%"}
{"SMILES": "COc1cc(/C=C/C(=O)CC(=O)/C=C/c2ccc(O)c(OC)c2)ccc1O", "test": "enzyme activity, inhibitor", "conditions": "1 µM", "measurement": "activity vs control", "result": "51%"}
{"SMILES": "CCCOc1ccc([C@H]2[C@H](C(=O)O)[C@@H](c3ccc4c(c3)OCO4)CN2CC(=O)Nc2c(CC)cccc2CC)cc1", "test": "cell-free assay, competition with immobilised ligand", "conditions": "1 µM", "measurement": "remaining binding", "result": "94%"}
{"SMILES": "Nc1ncnc2occ(-c3ccc(NC(=O)Nc4cc(C(F)(F)F)ccc4F)cc3)c12", "test": "cell-free assay", "conditions": "20 µM", "measurement": "remaining signal", "result": "4.5%"}
{"SMILES": "Cc1ccc(C(=O)Nc2ccc(CN3CCN(C)CC3)c(C(F)(F)F)c2)cc1C#Cc1cnc2cccnn12", "test": "enzyme activity", "conditions": "23.5 nM", "measurement": "remaining activity", "result": "77%"}
{"SMILES": "CCS(=O)(=O)c1cc2cc(C[C@](O)(CC(C)(C)c3ccc(F)cc3C(N)=O)C(F)(F)F)[nH]c2cn1", "test": "cell-free assay, competition with immobilised ligand", "conditions": "1 µM", "measurement": "remaining binding", "result": "99%"}
{"SMILES": "O=C1Nc2ccc(Cl)cc2C1=Cc1cc(Cl)c(O)c(Cl)c1", "test": "cell-free assay", "conditions": "0.5 µM", "measurement": "remaining signal", "result": "84.4%"}
{"SMILES": "FC(F)(F)Oc1cccc(-c2cnc3ccc(-c4ccncc4)nn23)c1", "test": "enzyme activity, inhibitor, radiometric", "conditions": "5 µM", "measurement": "activity vs control", "result": "67%"}
